Experimental data: paper PMC3694763 (Angewandte Chemie (International Ed. in English), 2012)

Key:
plasmin = plasmin (Homo sapiens, UniProt P00747); experiment: Determination of kcat/Km, cleavage by plasmin; format: biochemical; settings: for selectivity for thrombin over plasmin (ratio of kcat/Km): kcat/Km thrombin versus plasmin
thrombin [1] = target: T1, thrombin (Homo sapiens, UniProt P00734); experiment: Determination of kcat/Km, cleavage by thrombin; format: biochemical; settings: PPRSFL replaced with norleucine-TPRSFL
[2] = target: thrombin activity in developing blood clots (Mus musculus, UniProt P19221); experiment: Tail-clip model, ratiometric Cy5/Cy7 imaging of developing blood clots; format: in vivo; settings: mouse tail clot
factor Xa = factor Xa (Homo sapiens, UniProt P00742); experiment: Determination of kcat/Km, cleavage by factor Xa; format: biochemical; settings: for kcat/Km for factor Xa: 150 mM NaCl, 20 mM Tris pH 7.5, 2 mM CaCl2, 1% BSA, 37°C, Cy5 fluorescence
Chain of factor Xa (P00742 41-179 limits assumed): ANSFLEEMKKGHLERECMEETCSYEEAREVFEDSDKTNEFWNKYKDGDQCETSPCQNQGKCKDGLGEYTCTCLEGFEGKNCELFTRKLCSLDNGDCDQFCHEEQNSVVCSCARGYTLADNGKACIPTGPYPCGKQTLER
Chain of factor Xa (P00742 235-488 limits assumed): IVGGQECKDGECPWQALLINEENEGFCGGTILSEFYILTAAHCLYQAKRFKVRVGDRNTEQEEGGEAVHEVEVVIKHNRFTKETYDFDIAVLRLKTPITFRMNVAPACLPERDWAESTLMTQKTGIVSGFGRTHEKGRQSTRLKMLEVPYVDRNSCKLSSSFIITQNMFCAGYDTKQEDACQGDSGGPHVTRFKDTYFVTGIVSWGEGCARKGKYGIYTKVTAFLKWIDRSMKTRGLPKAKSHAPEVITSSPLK

MMP-9 = MMP-9 (Homo sapiens, UniProt P14780); experiment: Addition of purified MMP-9 to developing blood pools of injected mice; format: in vivo, mouse; settings: blood pool of injected mice; MMP-9 1 µl of 1.5 µM, 10 minutes
Chain of MMP-9 (P14780 107-707): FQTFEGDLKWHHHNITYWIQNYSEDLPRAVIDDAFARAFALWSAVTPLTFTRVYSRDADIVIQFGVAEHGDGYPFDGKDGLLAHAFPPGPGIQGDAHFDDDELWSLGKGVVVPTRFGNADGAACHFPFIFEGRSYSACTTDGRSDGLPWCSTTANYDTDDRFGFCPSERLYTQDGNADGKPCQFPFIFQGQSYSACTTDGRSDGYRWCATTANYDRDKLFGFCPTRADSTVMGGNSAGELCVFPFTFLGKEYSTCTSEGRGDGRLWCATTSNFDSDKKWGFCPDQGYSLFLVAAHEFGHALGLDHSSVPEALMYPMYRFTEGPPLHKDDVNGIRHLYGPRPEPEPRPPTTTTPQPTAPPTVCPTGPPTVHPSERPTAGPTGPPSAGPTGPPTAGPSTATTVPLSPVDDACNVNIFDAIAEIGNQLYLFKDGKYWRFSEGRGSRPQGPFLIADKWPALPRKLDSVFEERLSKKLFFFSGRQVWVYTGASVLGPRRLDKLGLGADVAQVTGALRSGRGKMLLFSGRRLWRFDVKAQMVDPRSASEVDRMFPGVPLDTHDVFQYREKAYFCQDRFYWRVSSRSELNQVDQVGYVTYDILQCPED

[3] = system: pro-coagulation enzymes (thrombin, plasmin, factor Xa); format: biochemical; settings: 1 µM RACPP, 50 nM enzyme, 37°C; tricine gel, Cy5/Cy7 ratio image
Method in brief: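 Each ratiometric probe was incubated separately with purified enzyme for set times. Cleavage products were separated on tricine-SDS polyacrylamide gels. Gels were imaged multispectrally with 620 nm excitation, collecting Cy5 (660–720 nm) and Cy7 (760–830 nm) emission. Cy5 images were divided by Cy7 images and pseudocoloured from blue (ratio minimum) to red (ratio maximum).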

thrombin [4] = target: T1, thrombin; format: biochemical; settings: probe diluted in mouse plasma
Method in brief: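 Probe construction: Cy5 sits on the polycationic domain and the Cy7 acceptor on the polyanionic domain, joined by a thrombin-cleavable linker, so the intact probe undergoes FRET. Emission spectra were recorded in mouse plasma in a cuvette spectrofluorometer before and after adding purified thrombin. Cy5 emission peaks near 670 nm and Cy7 re-emission near 780 nm.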

Chain of plasmin (P00747 97-580 limits assumed, species assumed): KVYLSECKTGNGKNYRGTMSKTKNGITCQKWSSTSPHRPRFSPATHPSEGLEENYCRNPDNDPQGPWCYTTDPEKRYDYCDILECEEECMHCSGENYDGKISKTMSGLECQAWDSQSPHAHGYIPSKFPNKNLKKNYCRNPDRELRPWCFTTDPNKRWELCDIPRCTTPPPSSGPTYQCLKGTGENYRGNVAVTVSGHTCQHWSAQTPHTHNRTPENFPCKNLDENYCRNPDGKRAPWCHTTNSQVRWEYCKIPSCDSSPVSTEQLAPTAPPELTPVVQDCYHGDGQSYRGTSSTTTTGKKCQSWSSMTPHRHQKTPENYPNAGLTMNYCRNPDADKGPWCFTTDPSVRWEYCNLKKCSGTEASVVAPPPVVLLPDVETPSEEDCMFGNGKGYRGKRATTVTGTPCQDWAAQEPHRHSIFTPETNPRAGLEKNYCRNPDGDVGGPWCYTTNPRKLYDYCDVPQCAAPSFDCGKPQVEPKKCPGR
Chain of plasmin (P00747 581-810 limits assumed, species assumed): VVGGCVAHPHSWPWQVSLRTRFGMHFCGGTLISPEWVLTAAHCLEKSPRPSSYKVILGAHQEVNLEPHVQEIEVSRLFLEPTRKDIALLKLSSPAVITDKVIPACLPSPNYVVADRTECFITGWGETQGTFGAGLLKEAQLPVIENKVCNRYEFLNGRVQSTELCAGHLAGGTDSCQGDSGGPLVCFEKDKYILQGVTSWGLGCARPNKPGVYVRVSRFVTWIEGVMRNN

## Cy7-NH-e9-c(S-Peg12)oNLeTPRSFL-r9-c(Cy5)-CONH2 [RACPPNleTPRSFL]
plasmin
  selectivity for thrombin over plasmin (ratio of kcat/Km): 52.5 fold
Thrombin [1]
  acceleration of thrombin cleavage relative to RACPPPPRSFL: approximately 90 fold
[2]; 10 nmol
  Cy5/Cy7 ratio at 15 minutes post injury: 7.2
  change of Cy5/Cy7 ratio at 15 minutes post injury: tenfold
[2]; 10 nmol, n = 3, mean (±SD)
  Cy5/Cy7 ratio at one minute post injury: 0.75(±0.11)
[2]; 10 nmol, n = 3, p = 0.01 vs one minute
  Cy5/Cy7 ratio at five minutes post injury: 3.1(±0.45)

## Cy7-NH-e9-c(S-Peg12)oDPRSFL-r9-c(Cy5)-CONH2 [RACPPDPRSFL]
plasmin; 150 mM NaCl, 20 mM Tris pH 7.5, 2 mM CaCl2, 1% BSA, 37°C, Cy5 fluorescence
  kcat/Km for plasmin: 10000 M⁻¹ s⁻¹
plasmin
  selectivity for thrombin over plasmin (ratio of kcat/Km): less than 2 fold
Factor Xa
  kcat/Km for factor Xa: 6200 M⁻¹ s⁻¹
Factor Xa; kcat/Km thrombin versus factor Xa
  selectivity for thrombin over factor Xa (ratio of kcat/Km): less than 2 fold

## Cy7-NH-e9-c(S-Peg12)oPLGC(Me)AG-r9-c(Cy5)-CONH2 [RACPPPLGC(Me)AG]
MMP-9
  ratiometric contrast after local addition of purified MMP-9: spectacular local ratiometric contrast
[3]
  cleavage by thrombin, plasmin, factor Xa on SDS-PAGE (selectivity): not cleaved by any of the pro-coagulation enzymes
[2]; 10 nmol control probe
  Cy5/Cy7 emission ratio at the wound site over 40 minutes of clotting: low and stable

## Cy7-NH-e9-c(S-Peg12)oPPRSFL-r9-c(Cy5)-CONH2 [RACPPPPRSFL]
plasmin
  selectivity for thrombin over plasmin (ratio of kcat/Km): 14.3 fold
Thrombin [4]; cuvet spectrofluorometer
  change in the Cy5/Cy7 emission ratio on addition of purified thrombin: 34 fold
Thrombin [4]; approx. 670 nm
  increase in Cy5 emission on addition of purified thrombin: 8.8 fold
Thrombin [4]; approx. 780 nm
  decrease in Cy7 re-emission on addition of purified thrombin: 3.8 fold
[3]
  cleavage by thrombin, plasmin, factor Xa on SDS-PAGE (selectivity): selective for thrombin
Factor Xa
  kcat/Km for factor Xa: no detectable activity
[2]; 10 nmol
  change in Cy5/Cy7 ratio from one to five minutes post injury: no significant change
[2]; 10 nmol probe
  time post injury at which a Cy5/Cy7 ratio increase was detectable: 10 min

## lepirudin [reference compound]
[2]; lepirudin 0.5 mg/mouse immediately prior to probe injection
  effect on cleavage and ratio change of RACPPNleTPRSFL: inhibited the cleavage and ratio change
